KCNQ1 pot: potentiators or activators of KCNQ1 channel, primary screen, cell-based, thallium flux, high-throughput; Potassium voltage-gated channel subfamily KQT member 1 (Homo sapiens), P51787; CHO-K1 KCNQ1, thallium flux FluxOR fluorescence; stronger effect = higher value; B-score at 10 µM; 310,000 compounds, 0.35% hits; AID 2648, 2010;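 active = fluorescence ratio B-score, a plate-corrected score, at least three library SD, with initial intensity B-score within 5 SD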
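Doses: Single concentration per compound, DMSO matched to controls | Test system: KCNQ1-transfected CHO-K1 cells | Timing: 90 min dye loading and 20 min compound exposure, both at room temperature | Measured by: Kinetic FluxOR thallium fluorescence, 10-s 1-Hz baseline, 110-s post-stimulus read | Medium: Assay buffer with matched DMSO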
KCNQ1 inh: inhibitors of human KCNQ1 channel, primary screen, cell-based, thallium flux, high-throughput. CHO-K1 KCNQ1, FluxOR thallium flux fluorescence; stronger effect = higher value. Potassium voltage-gated channel subfamily KQT member 1 (Homo sapiens), P51787. 310,000 compounds, 1.3% hits. B-score at 10 µM;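 active = compounds whose thallium flux B-score, printed positive for inhibition, exceeds three library SD while starting fluorescence stays within three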;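 also: channel opened by potassium depolarization with thallium stimulus after 20 min compound exposure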
KCNK3 block: human KCNK3 channel inhibitors, primary screen, CHO cells, FluxOR thallium flux, B-score; Potassium channel subfamily K member 3 (Homo sapiens), O14649; FluxOR fluorescence; stronger effect = lower value; B-score at 10 µM; 340,000 compounds, 0.84% hits; AID 602410, 2012;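 active = B-score under library mean minus 4 SD, starting fluorescence ratio at most library mean plus 5 SD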;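 also: more negative B-score means stronger inhibition of thallium flux through KCNK3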
Target sequence (O14649 whole entry, looked up): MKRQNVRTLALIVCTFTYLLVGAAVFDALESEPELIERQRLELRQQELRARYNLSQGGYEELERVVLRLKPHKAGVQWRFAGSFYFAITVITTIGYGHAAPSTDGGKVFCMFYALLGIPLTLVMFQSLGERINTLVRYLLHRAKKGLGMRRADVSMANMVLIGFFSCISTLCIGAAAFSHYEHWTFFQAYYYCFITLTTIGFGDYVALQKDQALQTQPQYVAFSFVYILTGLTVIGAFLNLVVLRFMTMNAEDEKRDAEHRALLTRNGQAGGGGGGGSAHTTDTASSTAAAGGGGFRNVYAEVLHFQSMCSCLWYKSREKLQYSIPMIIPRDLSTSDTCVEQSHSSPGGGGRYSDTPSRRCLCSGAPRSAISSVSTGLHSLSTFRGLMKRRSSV
Kir21 inh: inhibitors of mouse Kir2.1 inward-rectifier potassium channel; HEK293-Kir2.1, FluxOR thallium flux fluorescence; stronger effect = lower value; B-score at 10 µM; 310,000 compounds, 0.85% hits; AID 1672, 2009;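 active = fluorescence ratio B-score at or below minus 3 SD of library scores, with starting-brightness B-score within 2 SD, cut at about -4.2 in these data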;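 also: channel flux triggered by added potassium and thallium sulfate stimulus; B-score of peak minus minimum fluorescence over baseline after thallium stimulus; more negative B-score means stronger Kir2.1 block with less thallium influx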
KCNK9 block: KCNK9 potassium channel inhibitors, primary screen, HEK293 cells, thallium flux; Potassium channel subfamily K member 9 (Homo sapiens), Q9NPC2; FluxOR thallium flux fluorescence; stronger effect = lower value; B-score at 10 µM; 310,000 compounds, 1.2% hits; AID 488922, 2010;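 active = ratio B-score over 3 SD below the library mean, with starting fluorescence within 5 SD of its mean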;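 also: negative B-score means less thallium flux so channel inhibition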
hERG rescue: hERG rescue from dofetilide block, primary screen, cell-based, CHO-hERG, FluxOR thallium flux, dofetilide IC70; activation (rescue from dofetilide block), less the hit threshold, % at 10 µM; dofetilide IC70 present; 310,000 compounds, 0.51% hits; Voltage-gated inwardly rectifying potassium channel KCNH2 (Homo sapiens), Q12809; AID 1511, 2009;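 active = activation above the mean of controls blocked by dofetilide plus 5 SD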;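 also: thallium influx through hERG after potassium depolarization seen as dye fluorescence rise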
* marks the source's active call; other numbers are inactive results; i = inactive; x = no result given. Most compounds without a hit are left out; they make up all but 3.7% or so of the library.

SMILES	KCNQ1 pot	KCNQ1 inh	KCNK3 block	Kir21 inh	KCNK9 block	hERG rescue
CCCN(Cc1ccccc1)C(=S)Nc1ccc(SC(F)F)cc1	i	6*	i	0.03	i	-10.4
CC[n+]1ccc(/C=C/c2ccc(N(C)C)cc2)c2ccccc21	x	x	-9.93*	x	x	x
FC(F)Sc1ccc(NC(=S)NC2CCC(NC(=S)Nc3ccc(SC(F)F)cc3)CC2)cc1 (centres undefined)	i	i	i	1.22	i	-5.1
Cc1ccc(CNC(=O)c2cn(C3CCCCC3)c(=O)c3c2c2ccccc2n3C)o1	i	i	-9.41*	0.44	i	-7.7
C/C(=N\NS(=O)(=O)c1ccc(C(C)(C)C)cc1)c1ccccc1	i	6*	i	1.15	i	-5.7
Cn1[nH]c(CSc2ccc(Cl)cc2)cc1=O	i	i	i	0.1	i	-0.4
Cn1cc([N+](=O)[O-])c(C(=O)Nc2cc(Oc3ccccc3)cc([N+](=O)[O-])c2)n1	i	i	i	0.43	i	-3.3
COc1ccc(/C=N/NC(=O)c2cc(C34CC5CC(CC(C5)C3)C4)[nH]n2)cc1O	i	6*	i	-0.25	i	-11.8
O=C(Nc1ccc(Cl)cn1)c1cc2c(s1)-c1ccccc1OC2	i	i	i	-1.17	i	-10.1
O=C(CNC(=O)c1ccc2c(c1)OCO2)N/N=C/c1cc(Br)ccc1O	i	i	i	-2.28	i	-2.1
CCCC1CCC(c2ccc(C(N)=O)cc2)CC1 (centres undefined)	i	i	i	0.51	i	-2.3
O=C(COC(=O)C1=COCCO1)Nc1cc(Cl)c(Cl)cc1Cl	x	x	i	x	x	x
NC(=S)N=Nc1c(O)n(CCCl)c2ccccc12	i	i	i	-0.56	i	-5.1
CCOc1ccc(/C=N/NC(=O)c2ccc(Cn3cc([N+](=O)[O-])cn3)o2)cc1	i	i	i	0.27	i	-2.5
COc1cc(-c2nc3ccc(N4CCN(C)CC4)cc3[nH]2)cc(OC)c1OC	i	i	i	0.84	i	5.5*
Cc1ccc(Oc2ccc(NC(=O)Cn3ccsc3=N)cc2)cc1	22*	i	i	-4.46*	i	-15.9
O=C(OCC(=O)N1CCc2ccccc2C1)c1cccs1	i	i	i	-0.01	i	0.3
CCC1(C)Cc2c(sc3nc(SC)[nH]c(=S)c23)CO1 (centres undefined)	74*	i	x	2.14	i	49.4*
C=CCNC(=O)C(C#N)c1nc2ccccc2nc1N1CCCCCC1 (centres undefined)	i	6*	i	2.28	i	-11.5
Cc1ccc(C)c(Cn2nc(-c3cc(C)ccc3C)ccc2=O)c1	i	i	i	0.05	i	-6.9
Cc1ccc(C(=O)C2C(c3ccc(-c4ccccc4[N+](=O)[O-])o3)NC(=O)NC2(O)C(F)(F)F)cc1 (centres undefined)	i	i	i	0.01	-10.5*	-9.7
C#CCn1c(=NC(=O)CSC(C)=O)sc2cc(F)ccc21	i	i	i	-0.79	-7.81*	0.1
COc1ccc(OCC(O)CN2CCc3ccccc3C2)cc1 (centres undefined)	i	i	i	2.34	i	-1.9
CCc1nc2ccc(C(=O)NC3CCC(C)CC3)cc2nc1CC (centres undefined)	i	i	i	-0.28	i	-5.2
N/C(=N\OC(=O)Cc1ccccc1)c1cccnc1	i	i	i	0.02	i	-11.8
Oc1c(C(c2ccccn2)N2CCC(Cc3ccccc3)CC2)cc(Cl)c2cccnc12 (centres undefined)	i	13*	x	0.06	i	-2.1
C/C(=N\NC(=O)c1ccccc1OCCOc1ccccc1)c1ccccc1F	x	x	-10.5*	x	x	x
